These results are taken from ChEMBL document CHEMBL4020840, “Synthesis and Biological Evaluation of Selenium-Containing 4-Anilinoquinazoline Derivatives as Novel Antimitotic Agents” (J Med Chem, 2018).

The subject of experiment [1] is A549. Kind of experiment: Induction of mitochondrial membrane disruption in human A549 cells assessed as cells with mitochondrial membrane potential loss at 4 nM after 48 hrs by JC1 staining based flow cytometry (reference value: 0.82%). In kind it is functional. Background: Flow cytometry measures light scatter and fluorescence of single cells or particles in a stream.

For another experiment, the system named is A549/CDDP. Nature of the experiment: Growth inhibition of human A549/CDDP cells after 48 hrs by MTT assay. It counts as functional, cell-based. The procedure, abridged: (§1)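 MTT assay: log-phase cells plated at 5 × 10³/well for 24 h, then exposed to a range of test concentrations for 48 h. MTT (5 mg/mL) added for 4 h, formazan dissolved in DMSO, absorbance read at 570 nm. IC50 is the concentration giving 50% growth inhibition, from dose-response curves; at least three independent experiments, mean ± SE.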

Experiment [2] can be described thus: Selectivity index, ratio of IC50 for HLF to IC50 for human A549 cells. Summed up:
(§2)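 MTT assay in normal cells and A549: seeding at 5 × 10³ cells/well for 24 h, 48 h compound exposure, then 5 mg/mL MTT for 4 h, DMSO solubilisation and absorbance at 570 nm. IC50 values came from dose–response curves of at least three independent experiments. Selectivity ratio = IC50 in normal cells / IC50 in A549.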

In the next experiment the test system is HeLa. Nature of the experiment: Antiproliferative activity against human HeLa cells after 48 hrs by MTT assay. In kind it is functional, cell-based. The procedure, abridged: as §1
(In general: Tetrazolium dyes change colour on reduction, which living cells bring about.)

Experiment [3] relates to A549. Nature of the experiment: Induction of apoptosis in human A549 cells assessed as necrotic cells at 4 nM after 48 hrs by Annexin V-FITC/propidium iodide staining based flow cytometry relative to control. It counts as functional.
Experiment [4] has as its system A549. Nature of the experiment: Induction of apoptosis in human A549 cells assessed as live cells at 2 nM after 24 hrs by Annexin V-FITC/propidium iodide staining based flow cytometry (reference value: 98.84%). It counts as functional.
Experiment [5] concerns A549. Nature of the experiment: Induction of mitochondrial membrane disruption in human A549 cells assessed as cells with mitochondrial membrane potential loss at 8 nM after 48 hrs by JC1 staining based flow cytometry (reference value: 0.82%). In kind it is functional.
Experiment [6] can be described thus: Resistance factor, ratio of IC50 for human A549/CDDP cells to IC50 for human A549 cells. It counts as functional. The procedure, abridged:
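MTT assay: log-phase cells were seeded at 5 × 10³/well for 24 h, then exposed to a concentration series for 48 h. MTT (5 mg/mL) was added for 4 h, formazan was dissolved in DMSO, and A570 was read. IC50 values came from dose–response curves of at least three independent experiments. Resistance factor = IC50 in the resistant line / IC50 in the parental sensitive line.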

Experiment [7] can be described thus: Selectivity index, ratio of IC50 for human LO2 cells to IC50 for human A549 cells. In kind it is functional. Summed up: as §2
Experiment [8] relates to A549. Kind of experiment: Induction of apoptosis in human A549 cells assessed as late apoptotic cells at 4 nM after 48 hrs by Annexin V-FITC/propidium iodide staining based flow cytometry (reference value: 0.03%). In kind it is functional.

SMILES strings stand for the structures.

With `C[Se]c1ccc(N(C)c2nc(C)nc3ccccc23)cc1`, the Activity in the experiment with A549 [1] is 42.83%; in the experiment with A549 [3], 6.8%; with A549 [4] it was 78.97%; in the experiment with A549 [5], 63.13%; with A549 [8] it was 28.75%. Besides, the IC50 (usually the midpoint of a concentration-inhibition curve) was found to be 9 nM in the experiment on A549/CDDP and 3 nM in the experiment with HeLa. In addition, the “Ratio IC50” value in experiment [2] was 10; in experiment [6] it was 4.09; in [7], 9.5.
